From PubChem BioAssay
Inconclusive results are not listed.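 Rule for the calls, unless noted: active = cell viability at or below a set limit in both duplicate runs, the limit being the all-compound median minus 4 SD (cut at about 23% in these data, passing the limit was not always enough); inconclusive = no clear call, values can overlap the other calls; inactive = the rest.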

Columns and labels:
[1] = OD615 S. cerevisiae growth inhibition, permissive medium, pilot counter-assay, permissive growth control for S. cerevisiae lifespan shortening project (AID 705;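 active = growth inhibition above 25% in both replicates, a cutoff set 3 SD above the mean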); conditions: OD615, 24 h, at 10 µM, active compounds read high
Summary of the method: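 System: Engineered DeaD yeast | Buffer or medium: SC raffinose/galactose permissive medium | Incubation: Cells pre-grown 4 h, then 24 h compound exposure, 30 °C humidified | Measured by: Absorbance (optical density) at 615 nm | Read-out: Reduction in yeast growth (OD615)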

[2] = Restrictive medium S. cerevisiae growth inhibition, OD615, pilot screen of yeast lifespan reduction project, restrictive growth control (AID 706;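 active = growth inhibition above a set limit, 3 SD over mean compound inhibition, in both replicates, cut at about 43% in these data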;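 note: modified DeaD lifespan yeast strain shifted to restrictive glucose medium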); conditions: OD615, 48 h, at 10 µM, active compounds read high
Summary of the method: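 Material: modified S. cerevisiae; Medium: glucose-based CSMM-D restrictive medium; Compound dosing: one concentration, 10 µM final, 0.25% DMSO; Incubation: 48 h compound exposure at 30 °C; Measured by: OD615.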

[3] = viability gain of MRP-1-high H69AR cells under doxorubicin, pilot screen, MRP-1 activator project, CellTiter-Glo, duplicate (AID 807;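 active = viability increase at or above a cutoff of the median across tested compounds plus 3 SD, cut at about 8.5% in these data, passing the limit was not always enough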;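 note: compound pretreatment 18-22 h then 72 h combined with doxorubicin; 0% = doxorubicin alone and 100% = vehicle without doxorubicin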); conditions: H69AR viability with doxorubicin, CellTiter-Glo luminescence; at 10 µM; active compounds read high
[4] = growth suppression of beta-catenin knockout HCT116, pilot screen, human colon tumor cells (AID 823); conditions: CellTiter-Glo, 60 h, at 10 µM, active compounds read low;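 note: 0% = wells killed by 20 µM Hyamine and 100% = untreated DMSO cell wells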
[5] = growth suppression of PTEN-deleted HCT116, pilot screen, cell-based, HCT116 clonal line, CellTiter-Glo (AID 824;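 active = viability at or below 27.92% in each of two runs, the all-compound median minus 4 SD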;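 note: 0% = 20 µM Hyamine control and 100% = vehicle cell control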); conditions: 60 h, at 10 µM, active compounds read low
[6] = inhibitors of the yeast RAM network, pilot screen, dse1pr::URA3 reporter, 5-FOA selection (AID 869;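 active = inhibition over a set limit, the all-compound mean plus 3 SD, in both replicate runs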;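 note: 0% = DMSO wells with no growth and 100% = 10 µM 1-NA-PP1 with full growth; RAM network block rescues cells from 5-FOA so hits raise OD615 growth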); conditions: S. cerevisiae dse1pr::URA3 5-FOA growth, OD615, 2 d; at 10 µM; active compounds read high; strain carries analog-sensitive mutant Cbk1 kinase
[7] = RAM signaling pathway blockade in yeast – S. cerevisiae, Pdr1DBD-CYC8 efflux-inhibited sensitized strain, primary screen (AID 1298;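 active = RAM network inhibition above 8.4% in each of two replicates, 3 SD over the compound average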;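 note: 0% = DMSO untreated cells without growth and 100% = 10 µM 1-NA-PP1 full growth; higher means more yeast growth rescued from 5-FOA killing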); conditions: S. cerevisiae cbk1-as DSE1-URA3 strain, 5-FOA growth OD615, 2 d; at 50 µM; active compounds read high

Cc1c(N=Cc2ccco2)c(=O)n(-c2ccccc2)n1C
inactive: growth inhibition [1] -11.1% | growth inhibition [2] -8.96% | viability increase [3] -1.15% | viability [4] 93.8% | viability [5] 96.7% | inhibition [6] 1.39% | RAM network inhibition [7] 0.89%

NC(=O)C1(N2CCCCC2)CCN(S(=O)(=O)c2cc(Cl)ccc2Cl)CC1
inactive: growth inhibition [1] 4.2% | growth inhibition [2] 3.53% | viability increase [3] 0.74% | viability [4] 98.7% | viability [5] 91.1% | inhibition [6] 1.56% | RAM network inhibition [7] 6.42%

Cc1onc(-c2ccccc2)c1C(=O)Nc1ccc2c(c1)OCCO2
inactive: growth inhibition [1] -5.44% | growth inhibition [2] -6.46% | viability increase [3] -0.35% | viability [4] 96.6% | viability [5] 94.9% | inhibition [6] 2.96% | RAM network inhibition [7] 2.34%

Cn1cccc1Cc1nnc(SCC(=O)NC2CCCC2)n1-c1ccc(F)cc1
inactive: growth inhibition [1] 1.76% | growth inhibition [2] 6.74% | viability increase [3] -2.12% | viability [4] 104% | viability [5] 96.7% | inhibition [6] 0.675% | RAM network inhibition [7] 3.25%

C=CCNc1nc2c(c(=O)n(C)c(=O)n2C)n1CC
inactive: growth inhibition [1] 1.76% | growth inhibition [2] 3.36% | viability increase [3] -2.38% | viability [4] 107% | viability [5] 99.1% | inhibition [6] 2.24% | RAM network inhibition [7] 3.73%

O=C(CN1CCN(c2ncccn2)CC1)NCCC1=CCCCC1
inactive: growth inhibition [1] -8.09% | growth inhibition [2] -27.1% | viability increase [3] -2.15% | viability [4] 94% | viability [5] 93.7% | inhibition [6] 1.9% | RAM network inhibition [7] 5.02%

CCCCCOC(=O)C1=C(C)NC(=O)NC1c1ccccc1OCC (stereo unspecified)
inactive: growth inhibition [1] -2.38% | growth inhibition [2] 11.9% | viability increase [3] -0.2% | viability [4] 69.8% | viability [5] 69.7% | inhibition [6] 0.45% | RAM network inhibition [7] 1.97%

COc1cccc(C2CC(c3cccc(OC)c3)n3nc(N)nc3N2)c1 (stereo unspecified)
inactive: growth inhibition [1] -4.01% | growth inhibition [2] 3.82% | viability increase [3] -2.05% | viability [4] 95.2% | viability [5] 92.6% | inhibition [6] 0.07% | RAM network inhibition [7] 2.5%

CS(=O)(=O)c1ccc2nc(NC(=O)c3ccco3)sc2c1
inactive: growth inhibition [1] -16% | growth inhibition [2] -4.42% | viability increase [3] -7.64% | viability [4] 84.9% | viability [5] 81.9% | inhibition [6] 3.1% | RAM network inhibition [7] 4.15%

CCn1c(C(C)NC(=O)c2cccs2)nc2ccccc21 (stereo unspecified)
inactive: growth inhibition [1] -1.68% | growth inhibition [2] -9.03% | viability increase [3] -1.68% | viability [4] 103% | viability [5] 91.9% | inhibition [6] 1.33% | RAM network inhibition [7] 6.3%

O=C(Nc1ccc(S(=O)(=O)N2CCCC2)cc1)C1COc2ccccc2O1 (stereo unspecified)
inactive: growth inhibition [1] -10.9% | growth inhibition [2] -15.6% | viability increase [3] 0.84% | viability [4] 97.8% | viability [5] 83% | inhibition [6] 1.24% | RAM network inhibition [7] 5.44%

CCn1c2ccccc2c2nnc(SCN3C(=O)c4ccccc4C3=O)nc21
inactive: growth inhibition [1] -12.1% | growth inhibition [2] -1.02% | viability increase [3] -3.94% | viability [4] 98.5% | viability [5] 100% | inhibition [6] 2.71% | RAM network inhibition [7] 5.66%

CCCC(=O)Nc1nc(-c2ccc3c(c2)OCCO3)cs1
inactive: growth inhibition [1] -12% | growth inhibition [2] -6.14% | viability increase [3] 2.44% | viability [4] 77.9% | viability [5] 83.3% | inhibition [6] 1.37% | RAM network inhibition [7] 0.85%

CCOC1OC2C(CO)OC(n3cnc4c(N)ncnc43)C2O1 (stereo unspecified)
inactive: growth inhibition [1] 6.12% | growth inhibition [2] 10.6% | viability increase [3] 0.13% | viability [4] 95.1% | viability [5] 96.6% | inhibition [6] 1.5% | RAM network inhibition [7] 1.28%

CCOC(=O)c1cccc(NC(=O)CCS(=O)(=O)c2cccc3nsnc23)c1
inactive: growth inhibition [1] -0.82% | growth inhibition [2] -22% | viability increase [3] -3.74% | viability [4] 100% | viability [5] 97% | inhibition [6] 0.99% | RAM network inhibition [7] 2.43%

Cn1c(Cn2c(=O)sc3ccccc32)nnc1SCc1cccc(F)c1
inactive: growth inhibition [1] -7.92% | growth inhibition [2] 2.12% | viability increase [3] -0.5% | viability [4] 71.1% | viability [5] 69.7% | inhibition [6] 3.43% | RAM network inhibition [7] 7.87%

CC1(C)Oc2ccc3ccc(=O)oc3c2/C(=C/N)C1=O
inactive: growth inhibition [1] -6.37% | growth inhibition [2] -4.45% | viability increase [3] -4.51% | viability [4] 88.5% | viability [5] 81.7% | inhibition [6] 0.535% | RAM network inhibition [7] -0.57%

O=C(OCCCCN1C(=O)c2ccccc2C1=O)c1ccc(S(=O)(=O)N2CCCC2)cc1
inactive: growth inhibition [1] -11.7% | growth inhibition [2] -0.405% | viability increase [3] 0.28% | viability [4] 101% | viability [5] 100% | inhibition [6] 1.85% | RAM network inhibition [7] 4.52%
